# Measurements reported in paper PMC12866962 (Cell host & microbe, 2026).
# Assays:
# [1] = Toxicity test of compounds in mice; format: in vivo
# [2] = tested on: Thoeris system in the P. aeruginosa MRSN11538 clinical isolate; assay: Phage reproduction of Lit1 on P. aeruginosa MRSN11538; format: cell-based, Pseudomonas aeruginosa; conditions: PFUs 20 hours post-infection; 1 mM of IP6C, 8.2 mM of nicotinamide
# [3] = tested on: Streptococcus sanguinis SK36; assay: Polymicrobial model culture, S. sanguinis CFUs; format: cell-based; conditions: 300 µM IP6C, 8.5 hours
# In short: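 S. aureus USA300, S. sanguinis SK36 and P. aeruginosa PAO1:Thoeris II overnights were mixed 1:1:1, then diluted 1:100 into TSB + 0.5% yeast extract + 10 mM MgSO4. Wells received DMSO or test compound, plus Lit1 (MOI 0.0001) or LB. Incubation was 8.5 h at 37 °C, 5% CO2. CFUs were counted before and after by PBS serial dilution on Streptococcus Selective Agar at 37 °C, 5% CO2. Three replicates.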
# [4] = tested on: P. aeruginosa MRSN11538 Thoeris system cloned into P. aeruginosa PAO1; assay: Phage reproduction of Lit1 on P. aeruginosa PAO1:Thoeris II; format: cell-based, Pseudomonas aeruginosa; conditions: PFUs 15 hours post-infection; 1 mM of IP6C, 8.2 mM of nicotinamide
# In short: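 Overnight P. aeruginosa diluted 1:100 into LB + 10 mM MgSO4. 180 µL went into wells holding 2 µL test compound stock in DMSO or water. After 30 min at 37 °C, ~10,000 PFU Lit1 was added and OD600 read every 30 min at 37 °C. At 15 h, supernatant (16,000 g, 10 min) was titred by drop plaque assay on undefended P. aeruginosa.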
# [5] = tested on: human cell lines (hTERT RPE-1, HDFn); assay: Human cell viability assay; format: cell-based; conditions: 72 hours, Cell Titer Glo 2.0
# In short: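 hTERT RPE-1 and neonatal dermal fibroblasts were kept in DMEM with 10% FBS, penicillin/streptomycin, 37 °C, 5% CO2, and tested mycoplasma-negative. Cells were seeded at 2,000/well. After 24 h, medium was replaced with 0.1% DMSO vehicle or test compound (stock 1 M in DMSO), six replicate wells per dose. Luminescence was read after 72 h and expressed as percent viability relative to vehicle.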
# [6] = tested on: E. faecalis DS16 Thoeris system cloned into E. faecalis OG1RF; assay: Thoeris protection in liquid media, E. faecalis OG1RF:Thoeris + NPV1; format: cell-based; conditions: Enterococcus faecalis, read-out: IC50 (inhibition of type II Thoeris in E. faecalis OG1RF:Thoeris)
# [7] = tested on: P. aeruginosa PAO1:Thoeris; assay: Preliminary phage therapy model in mice infected with PAO1:Thoeris; format: in vivo, BALB/c mice; conditions: PAO1:Thoeris i.p. infection, IP6C only
# [8] = tested on: P. aeruginosa MRSN11538 Thoeris system cloned into P. aeruginosa PAO1; assay: Thoeris protection in liquid media, P. aeruginosa PAO1:Thoeris + Lit1; format: cell-based; conditions: Pseudomonas aeruginosa, PAO1, read-out: IC50 (inhibition of type II Thoeris in P. aeruginosa PAO1:Thoeris)
# [9] = tested on: BaY2 Thoeris system (type II); assay: Phage reproduction of SPO1; format: cell-based; conditions: PFUs 15 hours post-infection; 1 mM of compound 1, 333 µM of IP6C, 1 mM of compound 5
# In short: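 B. subtilis overnight culture diluted 1:100 in LB; 180 µL added to wells with 2 µL compound stock (DMSO or water). Preincubated 30 min at 30 °C, then ~10,000 PFU SPO1 added; grown at 30 °C, 208 rpm, OD600 every 30 min. After 15 h, cleared supernatant (16,000 g, 10 min) titred by 5 µL drops of 1:10 dilutions on undefended B. subtilis soft-agar lawns.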
# BaY2ThsB [10] = biological target: T1, BaY2ThsB (Bacillus amyloliquefaciens, UniProt I2C644); format: cell-based; conditions: for His-ADPR production by ThsB: 500 µM of compound, SPO1-infected B. subtilis Pspank-BaY2ThsB, LC-HRMS
# [11] = tested on: BaY2 Thoeris system (type II); assay: Thoeris protection in liquid media; format: cell-based; conditions: for Inhibition of BaY2 Thoeris (phage-induced host population lysis), in words: B. subtilis expressing BaY2 Thoeris, phage SPO1, liquid culture
# [12] = tested on: E. faecalis DS16 Thoeris system cloned into E. faecalis OG1RF; assay: Phage reproduction of NPV1 on E. faecalis OG1RF:Thoeris; format: cell-based, Enterococcus faecalis; conditions: PFUs 15 hours post-infection; 10 mM of IP6C, 8.2 mM of nicotinamide
# In short: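 Overnight E. faecalis was diluted 1:1000 into THB + 10 mM MgSO4 and added to compound-containing wells. After 1 h at 37 °C, ~1,000 PFUs NPV1 were added, with OD600 read every 30 min. At 15 h, culture was spun at 16,000 g for 10 min. Supernatant PFUs were titred by small-drop plaque assay on defenceless E. faecalis and compared with input PFUs. Mean ± SEM, three biological replicates.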
# BaY2ThsA^Macro [13] = biological target: T2, BaY2ThsA^Macro (Bacillus amyloliquefaciens, UniProt I2C645); assay: IP6C-ADPR and His-ADPR pull-down with BaY2ThsA^Macro; format: binding, Bacillus amyloliquefaciens Y2
# [14] = tested on: Thoeris system in the P. aeruginosa MRSN11538 clinical isolate; format: cell-based; conditions: Pseudomonas aeruginosa, read-out: IC50 (sensitization of P. aeruginosa MRSN11538 WT to Lit1)
# In short: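 Liquid lysis assay. Host overnight culture diluted 1:100 into LB + 10 mM MgSO4; 180 µL added per well over 2 µL test compound stock (DMSO or water); 30 min at 37 °C before ~10,000 PFU Lit1. OD600 recorded every 30 min at 37 °C. Thoeris strength derived from integrated area under the lysis curve, normalized to no-compound and no-defense controls.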
# [15] = tested on: Staphylococcus aureus USA300; assay: Polymicrobial model culture, S. aureus CFUs; format: cell-based; conditions: 300 µM IP6C, 8.5 hours
# [16] = tested on: ThsB (BaY2ThsB or ArThsB); assay: Thermal shift assay; format: binding; conditions: 5 µM protein, 1 mM compound, in the presence of NAD+
# In short: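 BaY2ThsB or ArThsB was mixed with test compound or buffer in 10 mM HEPES pH 7.5, 150 mM NaCl, 5 mM MgCl2 with NAD+.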
# [17] = Quantification of IP6C in polymicrobial model culture; format: physicochemical; conditions: after 24 hours in polymicrobial co-culture with phage, LC-MS/MS
# In short: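 In the three phage-plus-compound polymicrobial cultures, 1 µL was sampled at start and at 24 h and quenched in 1 mL 90% acetonitrile. Analysis used a HILIC column with 20 mM ammonium acetate pH 9.2 containing medronic acid versus acetonitrile, gradient at 0.4 mL/min. MRM monitored 162.1→117 (quantifier) and 162.1→78.1 (qualifier), quantified against a pure-standard calibration curve.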
# BaY2ThsB [18] = biological target: T1, BaY2ThsB; assay: IP6C-ADPR pull-down with BaY2ThsB; format: binding, Bacillus amyloliquefaciens Y2; conditions: protein purified from E. coli cells grown with 1.25 mM IP6C
# In short: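 E. coli TOP10 co-expressing DelTM-ThsA-TwinStrep and ThsB-His12 from one pBAD operon was induced at OD600 0.6 with 0.2% L-arabinose, with or without test compound, then grown overnight at 16 °C. ThsB was captured on His-tag magnetic beads, heat-denatured 5 min at 98 °C and centrifuged. Supernatant was analysed by LC-MS (extracted ion chromatogram of conjugate).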
# EcThsA^Macro = assay: ITC experiment; format: binding, Escherichia coli
# BaY2ThsA^Macro [19] = biological target: T2, BaY2ThsA^Macro; assay: Saturation transfer difference; format: binding, Bacillus amyloliquefaciens Y2; conditions: 10 µM BaY2ThsA^Macro, 1 mM IP6C-ADPR, competed with 1 mM ADPR
# [20] = tested on: ThsA from Escherichia coli; conditions: homologous ThsA from Escherichia coli; cited from earlier work
# T2 sequence (I2C645 83-297): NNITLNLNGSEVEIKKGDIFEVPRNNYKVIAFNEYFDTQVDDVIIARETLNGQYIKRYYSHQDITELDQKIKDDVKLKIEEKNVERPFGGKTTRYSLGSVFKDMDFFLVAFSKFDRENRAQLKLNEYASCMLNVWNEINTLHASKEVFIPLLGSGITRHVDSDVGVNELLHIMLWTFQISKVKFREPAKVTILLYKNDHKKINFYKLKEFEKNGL
# T1 sequence (I2C644 whole entry): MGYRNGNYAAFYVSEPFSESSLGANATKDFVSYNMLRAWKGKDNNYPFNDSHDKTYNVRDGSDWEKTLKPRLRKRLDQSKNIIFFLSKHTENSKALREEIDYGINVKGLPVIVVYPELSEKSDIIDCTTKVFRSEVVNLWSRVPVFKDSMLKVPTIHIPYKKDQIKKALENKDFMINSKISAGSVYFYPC
smiles,measurement,setting,value
"NC(=O)c1ccc2nccn2c1 [IP6C, imidazo[1,2-a]pyridine-6-carboxamide]",Toxicity to mice,"[1]; i.p., 50 μL of 20 mg/mL, observed 7 days",not toxic
same,Food intake and body weight of mice,[1]; mice treated with IP6C,initially eat less and lose weight
same,Phage propagation of Lit1 on P. aeruginosa MRSN11538 WT,[2],allowed Lit1 phages to successfully propagate
same,S. sanguinis CFUs in polymicrobial mixture,[3],unaffected
same,Phage propagation of Lit1 on P. aeruginosa PAO1:Thoeris II,[4],allowed P. aeruginosa phages to propagate
same,Toxicity to human cell lines,[5],not toxic
same,IC50,[6],8200 µM
same,Survival of mice treated with compound only (no phage),[7],all mice died within one day
same,IC50,[8],19 µM
same,Phage reproduction of SPO1 on B. subtilis expressing BaY2 Thoeris,[9],promoted the reproduction of SPO1
same,Intracellular NAD+ level,"BaY2ThsB [10]; 500 µM of IP6C, after SPO1 infection",unchanged
same,His-ADPR production by ThsB,BaY2ThsB [10],abolished His-ADPR production
same,IC50,"[11]; Bacillus amyloliquefaciens, read-out: IC50 (inhibition of BaY2 Thoeris)",10 µM
same,Phage proliferation of NPV1 on E. faecalis OG1RF:Thoeris,[12],fully rescued phage proliferation
same,Amount of His-ADPR bound to BaY2ThsA^Macro,BaY2ThsA^Macro [13]; E. coli co-expressing BaY2ThsA^Macro and BaY2ThsB grown with 1.25 mM IP6C,dramatically decreased
same,IC50,[14],116 µM
same,S. aureus CFUs in polymicrobial mixture,[15],unaffected
same,Binding to ThsB (melting temperature shift),[16],no significant binding
same,Temporal stability: IP6C levels in co-culture,[17],no measurable decrease
"N[C@@H](Cc1c[nH]cn1)C(=O)O [histidine, reference compound]",Binding to ThsB (melting temperature shift),[16],no significant binding
NC(=O)c1ccc2n(cc[n+]2[C@@H]2O[C@H](COP(=O)(O)OP(=O)(O)OC[C@H]3O[C@@H](n4cnc5c(N)ncnc54)[C@H](O)[C@@H]3O)[C@@H](O)[C@H]2O)c1 [IP6C-ADPR],Co-purification of IP6C-ADPR with BaY2ThsB,BaY2ThsB [18],did not co-purify with BaY2ThsB
same,Binding to EcThsA^Macro by ITC,EcThsA^Macro,did not reveal any interpretable binding
same,Binding to BaY2ThsA^Macro by STD NMR,BaY2ThsA^Macro [19],binds poorly
same,Intracellular concentration of IP6C-ADPR,"BaY2ThsB [10]; IPTG-inducible BaY2ThsB expression system, cells grown with IP6C, approximated with IP6C-ADPR standard",around 700 nM
same,IP6C-ADPR detected in purified BaY2ThsA^Macro,BaY2ThsA^Macro [13]; protein co-expressed with BaY2ThsB in E. coli grown with 1.25 mM IP6C,no IP6C-ADPR was detected
NC(=O)c1cccnc1 [nicotinamide],Phage propagation of Lit1 on P. aeruginosa MRSN11538 WT,[2],allowed Lit1 phages to successfully propagate
same,Phage propagation of Lit1 on P. aeruginosa PAO1:Thoeris II,[4],allowed P. aeruginosa phages to propagate
same,IC50,[6],1500 µM
same,IC50,[8],185 µM
same,His-ADPR production by ThsB,BaY2ThsB [10],inhibited His-ADPR production
same,"Inhibition of BaY2 Thoeris (phage-induced host population lysis), in words",[11]; listed as 9,fully inhibited the Thoeris defense
same,Phage proliferation of NPV1 on E. faecalis OG1RF:Thoeris,[12],fully rescued phage proliferation
same,IC50,[14],838 µM
Nc1ncnc2c1ncn2[C@@H]1O[C@H](COP(=O)(O)OP(=O)(O)OC[C@H]2OC(O)[C@H](O)[C@@H]2O)[C@@H](O)[C@H]1O (some centres unmarked) [ADPR],Kd,[20],4.6 ± 0.5 µM
"c1ccn2ccnc2c1 [Compound 26, imidazo[1,2-a]pyridine]","Inhibition of BaY2 Thoeris (phage-induced host population lysis), in words",[11],weak potency
